Legend:
[1] = melting temperature; fluorescence melt of hairpins on a sequencing array, two-state fit, raised by 9.35 °C to match UV melts; conditions: sodium 0.088 M
How it was run: (§1)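 Library hairpins on a sequenced MiSeq flow cell carried annealed Cy3 and quencher oligos, and their Cy3 fluorescence was imaged in 50 mM Na-HEPES pH 8.0 with 25 mM NaCl, in 2.5 °C steps up to 60 °C. Signals were normalised to Cy3 before quenching and to control constructs. Melting temperature and folding enthalpy were obtained from bootstrapped two-state fits, combined by inverse-variance weighting across four replicates, and the fitted temperatures were then raised by 9.35 °C to match UV melts.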

[2] = folding enthalpy; higher = less favourable; fluorescence melt of hairpins on a sequencing array, two-state fit; conditions: sodium 0.088 M
How it was run: as §1

Row | Sequence | Tm [1] | folding enthalpy [2]
1 | GGCTTGCGAAAGCAGCC (((.(((....)))))) | 65.3 °C | -29.1 kcal/mol
2 | GGCTTGCGAAAGCAGGCC (((.(((....))).))) | 69.2 °C | -31.3 kcal/mol
3 | GGCTTGCGAAAGCATGCC (((.(((....))).))) | 66.6 °C | -31.4 kcal/mol
4 | GGCTTGGGAAACCAAACC ((.((((....)))).)) | 41 °C | -27.8 kcal/mol
5 | GGCTTGGGAAACCAAGTC (.(((((....))))).) | 52.4 °C | -29.4 kcal/mol
6 | GGCTTTCGAAAGAAGGCC (((.(((....))).))) | 56.7 °C | -40.9 kcal/mol
7 | GGCTTTCGAAAGAATGCC (((.(((....))).))) | 54.8 °C | -41 kcal/mol
8 | GGCTTTGGAAACGAAGCC (((((.(....).))))) | 54 °C | -43.6 kcal/mol
9 | GGGAAAGGAAACTTCCCC (((.(((....))).))) | 36.8 °C | -23.3 kcal/mol
10 | GGGAAAGGAAACTTTCCC (((((((....))))))) | 57.7 °C | -47 kcal/mol
11 | GGGAACCCGAAAGGGCCC (((..(((....)))))) | 45.9 °C | -15.4 kcal/mol
12 | GGGAACGAAAGTTAACCC ((((((....)))..))) | 35.1 °C | -19.8 kcal/mol
13 | GGGAACGAAAGTTACCC ((((((....))).))) | 53.8 °C | -30 kcal/mol
14 | GGGAACGAAAGTTAGCCC ((((((....)))..))) | 33.1 °C | -17.2 kcal/mol
15 | GGGAACGAAAGTTATCCC ((((((....)))..))) | 36.6 °C | -23.3 kcal/mol
16 | GGGAACGAAAGTTCGCCC ((((((....)))..))) | 46.4 °C | -14.8 kcal/mol
17 | GGGAAGAAATTCCC (((((....))))) | 44.6 °C | -19.9 kcal/mol
18 | GGGAAGCGAAAGCTCCCC (((.(((....))).))) | 61.5 °C | -21.7 kcal/mol
19 | GGGAAGGGAAACCTCCCC (((.(((....))).))) | 45.2 °C | -21.6 kcal/mol
20 | GGGAAGGGAAACCTTTCC ((.((((....)))).)) | 45.7 °C | -24.4 kcal/mol
21 | GGGAATCGAAAGATACCC (((.(((....))).))) | 49.6 °C | -30.1 kcal/mol
22 | GGGAATCGAAAGATCCC (((.(((....)))))) | 49.7 °C | -24.6 kcal/mol
23 | GGGAATGAAAATTCCC ((((((....)))))) | 56 °C | -40.6 kcal/mol

Row | Sequence | Tm [1] | folding enthalpy [2]
24 | GGGACAGGAAACTGTCTC (.(((((....))))).) | 51.1 °C | -28.1 kcal/mol
25 | GGGACAGGAAACTGTTCC ((.((((....)))).)) | 51.4 °C | -36.8 kcal/mol
26 | GGGACCACGAAAGTGCCC (((..(((....)))))) | 40 °C | -15.7 kcal/mol
27 | GGGACCGAAAGGTAACCC ((((((....)))..))) | 46.1 °C | -18.9 kcal/mol
28 | GGGACCGAAAGGTTGCCC ((((((....)))..))) | 37.6 °C | -14.5 kcal/mol
29 | GGGACCGCGAAAGCGCCC (((..(((....)))))) | 39.2 °C | -12.5 kcal/mol
30 | GGGACCGGAAACGACCCC (((..((....))..))) | 35.5 °C | -25.2 kcal/mol
31 | GGGACGGGAAACCGTTCC ((.((((....)))).)) | 57.2 °C | -35.2 kcal/mol
32 | GGGACGTCGAAAGACCCC (((..(((....)))))) | 41 °C | -18.4 kcal/mol
33 | GGGACTGGAAACAGTCTC (.(((((....))))).) | 51.7 °C | -20.6 kcal/mol
34 | GGGAGAACGAAAGTTCCC (((..(((....)))))) | 47.7 °C | -17.1 kcal/mol
35 | GGGAGACCGAAAGGTCCC (((..(((....)))))) | 53.2 °C | -12.8 kcal/mol
36 | GGGAGAGGAAACCCTCCC (((((.(....).))))) | 47.6 °C | -28.6 kcal/mol
37 | GGGAGAGGAAACTCCCCC (((.(((....))).))) | 49.4 °C | -17.8 kcal/mol
38 | GGGAGAGGAAACTCTCTC (.(((((....))))).) | 46.2 °C | -21.4 kcal/mol
39 | GGGAGCCGAAAGGCACCC (((.(((....))).))) | 67.1 °C | -29.5 kcal/mol
40 | GGGAGCGAAAGCTGCCCC ((((((....)))..))) | 58.1 °C | -12.6 kcal/mol
41 | GGGAGGCGAAAGCCACCC (((.(((....))).))) | 65.6 °C | -25.1 kcal/mol
42 | GGGAGGGAAACCTCCC ((((((....)))))) | 65.8 °C | -32 kcal/mol
43 | GGGAGGGGAAACCCTTCC ((.((((....)))).)) | 51.6 °C | -32.4 kcal/mol
44 | GGGAGGTCGAAAGACCCC (((..(((....)))))) | 54.5 °C | -14.4 kcal/mol
45 | GGGAGTCGAAAGACACCC (((.(((....))).))) | 56.9 °C | -30 kcal/mol
46 | GGGAGTGCGAAAGCACCC (((..(((....)))))) | 55.2 °C | -11.6 kcal/mol

Row | Sequence | Tm [1] | folding enthalpy [2]
47 | GGGAGTGGAAACATTCCC ((((.((....)).)))) | 48.2 °C | -33.5 kcal/mol
48 | GGGATAACGAAAGTTCCC (((..(((....)))))) | 42.4 °C | -26.7 kcal/mol
49 | GGGATACGAAAGTACCCC (((.(((....))).))) | 50.8 °C | -37.4 kcal/mol
50 | GGGATACGAAAGTAGCCC (((.(((....))).))) | 63.1 °C | -43.9 kcal/mol
51 | GGGATAGGAAACTACCCC (((.(((....))).))) | 38.7 °C | -23 kcal/mol
52 | GGGATAGGAAACTGTTCC ((.(.((....)).).)) | 28.6 °C | -16.5 kcal/mol
53 | GGGATCGAAAGATCCCCC ((((((....)))..))) | 68.2 °C | -10.2 kcal/mol
54 | GGGATCGAAAGATCGCCC ((((((....)))..))) | 47.2 °C | -15.3 kcal/mol
55 | GGGATCGAAAGATCTCCC ((((((....)))..))) | 47.2 °C | -14.1 kcal/mol
56 | GGGATCGAAAGATTGCCC ((((((....)))..))) | 32.6 °C | -14.6 kcal/mol
57 | GGGATCGAAAGATTTCCC ((((((....)))..))) | 32.3 °C | -19 kcal/mol
58 | GGGATGCGAAAGCACCC (((.(((....)))))) | 60 °C | -21.4 kcal/mol
59 | GGGATGGGAAACCGTTCC ((.(.((....)).).)) | 39.1 °C | -27 kcal/mol
60 | GGGATGGGAAACTATCCC (((((.(....).))))) | 49.8 °C | -30.5 kcal/mol
61 | GGGATTCGAAAGAACCC (((.(((....)))))) | 47.1 °C | -25.5 kcal/mol
62 | GGGCAATCGAAAGATCCC (((..(((....)))))) | 34 °C | -21.5 kcal/mol
63 | GGGCACCCGAAAGGGCCC (((..(((....)))))) | 58 °C | -36.7 kcal/mol
64 | GGGCACGAAAGTGGGCCC ((((((....)))..))) | 58.4 °C | -31.8 kcal/mol
65 | GGGCACGAAAGTGTTCCC ((((((....)))..))) | 46.1 °C | -17.7 kcal/mol
66 | GGGCACGCGAAAGCGCCC (((..(((....)))))) | 58.7 °C | -16.2 kcal/mol
67 | GGGCACGGAAACATGCCC (((((.(....).))))) | 51.5 °C | -37.6 kcal/mol
68 | GGGCACGGAAACGCGCCC ((((.((....)).)))) | 64.3 °C | -44 kcal/mol

From the array DNA melting data of Ke et al. (doi:10.1101/2024.01.08.574731)
